The values below come from ChEMBL document CHEMBL1145016, “Synthesis and antitumor activity of conjugates of muramyldipeptide or normuramyldipeptide with hydroxyacridine/acridone derivatives” (J Med Chem, 2003).

Structures are written as SMILES.

For series [1], the system named is Mus musculus. In words: Evaluated in vivo for percent growth delay in mice at 5.60 mg/kg for 15 days by intraperitoneal treatment on UACC-257 melanoma cell line. As to conditions: dose 5.6 mg/kg.
In series [2] the test system is Mus musculus. Kind of series: Evaluated in vivo for toxic deaths of mice at 5.60 mg/kg for 12 days by intraperitoneal treatment on COLO 205 colon cell line. It counts as toxicity, organism-based. On the set-up: dose 5.6 mg/kg, route intraperitoneal. As to conditions: ip, 5.6 mg/kg, 288 h. In a few lines: (§1)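 Nude mice carrying subcutaneous human tumor xenografts, tested at NCI Bethesda; compound given on the stated schedule, intraperitoneally (IP) or intravenously (IV). Three dose levels were tested, and the table reports only the optimal one. Toxic deaths are scored per treatment group alongside tumor weight end points.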

Series [3] deals with Mus musculus. In words: Evaluated in vivo for toxic deaths of mice at 3.35 mg/kg for 7 days by intraperitoneal treatment on SK-MEL-28 melanoma cell line. As to conditions: ip, 168 h.
A short description of series [4]: Evaluated in vivo for subcutaneous score in hallow fiber assay. It is filed as functional. The method in brief: (§2)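 NCI hollow fiber preliminary in vivo assay; scores recorded separately for intraperitoneal (ip) and subcutaneous (sc) fiber implantation sites, with an activity criterion applied (Y/N). Procedure detailed in prior work.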
The nature of series [5]: Tested for cytotoxicity (lethal concentration) of compound, activity expressed as MID log LC50. It counts as functional. In a few lines:
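MID is the calculated mean of LC50 concentrations (M) across the cell line panel, where LC50 is the half-lethal concentration. It is reported as a log value.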

Series [6] concerns Mus musculus. Kind of series: Evaluated in vivo for percent growth delay in mice at 3.35 mg/kg for 10 days by intraperitoneal treatment on NCI-H522 non-small cell lung cell line.
Series [7] deals with Mus musculus. Kind of series: Evaluated in vivo for percent growth delay in mice at 3.35 mg/kg for 7 days by intraperitoneal treatment on SK-MEL-28 melanoma cell line.
Series [8] deals with Mus musculus. Kind of series: Evaluated in vivo for toxic deaths of mice at 8.40 mg/kg for 8 days by intraperitoneal treatment on UACC-62 melanoma cell line. As to conditions: ip, 8.4 mg/kg, 192 h.
Series [9] is described as follows: Evaluated in vivo for intraperitoneal score in hallow fiber assay. It is filed as functional. The method in brief:
as §2

The subject of series [10] is Mus musculus. Kind of series: Evaluated in vivo for toxic deaths of mice at 5.60 mg/kg for 5 days by intraperitoneal treatment on HCT-15 colon cell line. It counts as toxicity, organism-based. On the set-up: dose 5.6 mg/kg, route intraperitoneal. As to conditions: ip, 5.6 mg/kg, 120 h. The method in brief:
as §1

The subject of series [11] is Mus musculus. In words: Evaluated in vivo for percent growth delay in mice at 5.60 mg/kg for 11 days by intraperitoneal treatment on A498 renal cell line. As to conditions: dose 5.6 mg/kg.
Series [12] has as its system Mus musculus. Kind of series: Evaluated in vivo for percent of tumor weight in treated/control of mice at 3.35 mg/kg for 7 days by intraperitoneal treatment on SK-MEL-28 melanoma cell line.
Series [13] concerns Mus musculus. In words: Evaluated in vivo for percent treated/control of mice at 3.35 mg/kg for 10 days by intraperitoneal treatment on NCI-H522 non-small cell lung cell line.
Series [14] relates to Mus musculus. In words: Evaluated in vivo for percent of tumor weight in treated/control of mice at 8.40 mg/kg for 8 days by intraperitoneal treatment on UACC-62 melanoma cell line. As to conditions: dose 8.4 mg/kg.
In series [15] the test system is Mus musculus. Kind of series: Evaluated in vivo for toxic deaths of mice at 3.35 mg/kg for 10 days by intraperitoneal treatment on NCI-H522 non-small cell lung cell line. As to conditions: ip, 240 h.
Series [16] deals with Mus musculus. In words: Evaluated in vivo for percent of tumor weight in treated/control of mice at 5.60 mg/kg by intraperitoneal treatment. As to conditions: dose 5.6 mg/kg.
For series [17], the system named is Mus musculus. Kind of series: Evaluated in vivo for percent of tumor weight in treated/control of mice 5.60 at mg/kg for 11 days by intraperitoneal treatment on A498 renal cell line.
Series [18] has as its system Mus musculus. Kind of series: Evaluated in vivo for percent growth delay in mice at 5.60 mg/kg for 8 days by intraperitoneal treatment on COLO 205 colon cell line. As to conditions: dose 5.6 mg/kg.
The test system of series [19] is Mus musculus. Kind of series: Evaluated in vivo for percent of tumor weight in treated/control of mice at 5.60 mg/kg for 8 days by intraperitoneal treatment on COLO 205 colon cell line. As to conditions: dose 5.6 mg/kg.
A short description of series [20]: Evaluated in vivo for intraperitoneal + subcutaneous score in hallow fiber assay. It counts as functional. The method in brief: as §2
For series [21], the system named is Mus musculus. Kind of series: Evaluated in vivo for percent growth delay in mice at 8.40 mg/kg for 8 days by intraperitoneal treatment on UACC-62 melanoma cell line. As to conditions: dose 8.4 mg/kg.
For series [22], the system named is Mus musculus. In words: Evaluated in vivo for toxic deaths of mice at 5.60 mg/kg for 24 (38) days by intraperitoneal treatment on MDA-MB-435 breast […] cell line. It is filed as toxicity, organism-based. On the set-up: dose 5.6 mg/kg, route intraperitoneal. As to conditions: ip, 5.6 mg/kg. In a few lines:
as §1

In series [23] the test system is Mus musculus. In words: Evaluated in vivo for percent growth delay in mice at 5.60 mg/kg for 7 days by intraperitoneal treatment on AS283 lymphoma cell line. It counts as functional. As to conditions: dose 5.6 mg/kg.

Consider `CC(=O)N[C@@H]1[C@H](OCc2ccccc2)OC(CO)C(O)[C@H]1OC(C)C(=O)N[C@H](C)C(=O)N[C@H](CCC(=O)OCCCNc1c2ccccc2nc2cccc([N+](=O)[O-])c12)C(N)=O` (stereo partly drawn), for which the “Growth delay (T-C/C)” value with Mus musculus [1] was 1%; with Mus musculus [6], 1%; in the series on Mus musculus [7], -3%; in the series on Mus musculus [11], 3%; in the series on Mus musculus [18], -7%; with Mus musculus [21] it was 107%. The “Growth delay (T-C/C)” value in the series with Mus musculus [23] stood at 16%. The Toxic deaths in the series on Mus musculus [2] came out at 1; in the series with Mus musculus [3], 0; in the series on Mus musculus [8], 0; in the series with Mus musculus [10], 2; in the series with Mus musculus [15] it was 1; in the series with Mus musculus [22], 1. Also, the figures for the Score in [4], in series [9] and in [20] were 2, 2 and 4, respectively. The “MID log LC50” value in [5] was 5.78 M. Besides, the Tumor weight is reported as 105% with Mus musculus [12]; 89% in the series on Mus musculus [13]; 1% with Mus musculus [14]; 60% with Mus musculus [16]; 68% with Mus musculus [17]; 65% in the series on Mus musculus [19].
